The results in this text go back to ChEMBL document CHEMBL3877290, “Targeting the entry region of Hsp90's ATP binding pocket with a novel 6,7-dihydrothieno[3,2-c]pyridin-5(4H)-yl amide” (Eur J Med Chem, 2016).

The nature of series [1]: Antiproliferative activity against gefitinib-resistant human NCI-H1975 cells after 1 to 3 days by MTS assay. It is filed as functional. Put shortly:
(§1)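 Cells seeded at 3 × 10^3 (Skbr3) or 2 × 10^3 (H1975) per well and left to attach overnight, then exposed to varying compound concentrations or 1% DMSO vehicle at 37 °C for 1, 2 and 3 days. Viability read by MTS colorimetric assay at 490 nm and expressed as percent of DMSO-only absorbance. Skbr3 in RPMI 1640 with 25 mM HEPES; H1975 in RPMI 1640 with L-glutamine; both with 10% FBS and penicillin/streptomycin.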

Series [2] deals with Heat shock protein HSP 90-alpha (Homo sapiens, UniProt P07900). Kind of series: Inhibition of fluorescein isothiocyanate labeled geldanamycin binding to N-terminal domain of full length human recombinant Hsp90alpha expressed in Escherichia coli BL21 (DE3) after 14 hrs by fluorescence polarization assay. (In general: Fluorescence polarisation rises when a labelled molecule tumbles more slowly, as on binding a larger partner.)

Series [3] is described as follows: Antiproliferative activity against Her2-overexpressing human SKBR3 cells after 1 to 3 days by MTS assay. It is filed as functional. Particulars: SK-BR-3. In short, it runs like this: as §1
In series [4] the test system is NCI-H1975. Description: cells. Particulars: Homo sapiens, NCI-H1975, 24 h, read-out: Activity.
Series [5] concerns the target T1, Heat shock protein HSP90 (Homo sapiens) (UniProt P07900+P08238). The note with it: NCI-H1975, 0.05 to 2 uM.
In series [6] the target is T1, Heat shock protein HSP90 (Homo sapiens). Particulars: NCI-H1975, 0.05 to 2 uM. The source holds these as a separate data set.
A further series deals with Cytochrome P450 2C19 (Homo sapiens, UniProt P33261). Description: Inhibition of CYP2C19 in human liver microsomes assessed as omepraozle hydroxylation by LC/MS/MS analysis. It is filed as ADME. Put shortly:
(§2)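 Pooled human liver microsomes incubated without and with compound at 0–50 µM final (acetonitrile below 0.5%); probe activities in cocktail incubation: phenacetin O-deethylation (CYP1A2), tolbutamide 4-hydroxylation (2C9), omeprazole hydroxylation (2C19), dextromethorphan O-demethylation (2D6), midazolam 1'-hydroxylation (3A). Metabolites quantified by tandem mass spectrometry; duplicates; IC50 derived.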
On the technique in general: Microsomes from liver hold many membrane-bound enzymes, among them those of drug oxidation.

In series [7] the test system is NCI-H1975. Kind of series: Antitumor activity against human NCI-H1975 cells xenografted in NOD-scid IL2Rgamma-null mouse assessed as tumor growth inhibition at 10 mg/kg, ip administered daily followed by weekend rest for 2 weeks measured twice per week during compound dosing. It is filed as functional, organism-based. (A xenograft is tissue or cells of one species grown in another, often human tumour cells in immunodeficient mice.)

Series [8] addresses T1, Heat shock protein HSP90 (Homo sapiens). The note with it: NCI-H1975, 0.05 to 2 uM. The source holds these as a separate data set.
Series [9] relates to NCI-H1975. Kind of series: Induction of apoptosis in gefitinib-resistant human NCI-H1975 cells assessed as late apoptotic cells at 0.5 uM after 24 hrs by Annexin V-FITC/propidium iodide staining based flow cytometry (reference value: 2.79%). It is filed as functional.
The target in the next series is T2, Cytochrome P450 1A2 (Homo sapiens, UniProt P05177).
T2 sequence (P05177 whole entry): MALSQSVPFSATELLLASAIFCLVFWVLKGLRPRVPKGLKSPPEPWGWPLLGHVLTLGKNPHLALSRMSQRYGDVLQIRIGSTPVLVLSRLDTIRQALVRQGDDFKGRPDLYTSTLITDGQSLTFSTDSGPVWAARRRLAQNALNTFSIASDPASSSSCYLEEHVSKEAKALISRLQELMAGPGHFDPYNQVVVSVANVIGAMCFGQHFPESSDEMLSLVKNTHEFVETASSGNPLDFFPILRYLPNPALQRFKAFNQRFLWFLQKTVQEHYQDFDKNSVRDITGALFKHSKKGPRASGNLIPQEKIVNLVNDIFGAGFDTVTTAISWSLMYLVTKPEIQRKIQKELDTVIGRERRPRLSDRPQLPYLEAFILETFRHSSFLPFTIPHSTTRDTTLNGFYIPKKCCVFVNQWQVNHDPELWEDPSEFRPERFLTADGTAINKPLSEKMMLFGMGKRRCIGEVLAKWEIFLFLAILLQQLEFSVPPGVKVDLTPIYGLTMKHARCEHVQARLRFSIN
Kind of series: Inhibition of CYP1A2 in human liver microsomes assessed as phenacetin O-deethylation by LC/MS/MS analysis. It is filed as ADME. Put shortly:
as §2

Series [10] can be described thus: Effect on beta-actin level in gefitinib-resistant human NCI-H1975 cells at 0.05 to 2 uM after 24 hrs by Western blot analysis. It is filed as ADME, cell-based. Particulars: nci-h1975, 24 h. In short, it runs like this: (§3)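 H1975 cells seeded 1 × 10^6 per 100 mm dish, attached overnight, exposed 24 h to 0.05, 0.1, 0.5, 1 and 2 µM compound, with 1% DMSO and 1 µM geldanamycin as controls. Lysed in Tris-HCl pH 7.6/NaCl/NP-40/deoxycholate/SDS buffer; 30 µg per lane SDS-PAGE, PVDF, 5% milk block, specific antibodies (PARP, caspase 3, cleaved caspase 3/8, β-actin), HRP secondary, ECL detection.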

Series [11] concerns the target T1, Heat shock protein HSP90 (Homo sapiens). Particulars: NCI-H1975, 0.05 to 2 uM. The source holds these as a separate data set.
Series [12] relates to NCI-H1975. Kind of series: Induction of apoptosis in gefitinib-resistant human NCI-H1975 cells assessed as necrotic cells at 0.5 uM after 24 hrs by Annexin V-FITC/propidium iodide staining based flow cytometry (reference value: 2.68%). It is filed as functional.
In series [13] the test system is NCI-H1975. Kind of series: Induction of apoptosis in gefitinib-resistant human NCI-H1975 cells assessed as cleavage of caspase 3 at 0.5 uM after 24 hrs by Western blot analysis. It is filed as functional, cell-based. In short, it runs like this:
as §3

Series [14] has as its system Mus musculus. Description: Toxicity in NOD-scid IL2Rgamma-null mouse xenografted with human NCI-H1975 cells assessed as body weight loss at 10 mg/kg, ip administered daily followed by weekend rest for 2 weeks measured twice per week during compound dosing. It is filed as organism-based. Particulars: in vivo, 336 h. Put shortly: (§4)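 NSG mice (8 per group, randomised) received 2.0 × 10^6 H1975 cells s.c. in the left flank on day zero. Dosing began once tumours reached 500 mm3: i.p. at 10 mg/kg or DMSO vehicle, daily with weekend rest, for 2 weeks. Body weight tracked and deaths recorded during treatment. Housing in individually ventilated cages at 25±2 °C with a 12 h light-dark cycle.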

For a further series, the target named is CYP3A (Homo sapiens, UniProt P08684+P20815+P24462+Q9HB55). Kind of series: Inhibition of CYP3A in human liver microsomes assessed as midazolam 1'-hydroxylation by LC/MS/MS analysis. The note with it: probe midazolam (1'-hydroxylation). It is filed as ADME. In short, it runs like this: as §2
A further series concerns the target Cytochrome P450 2D6 (Homo sapiens, UniProt P10635). Kind of series: Inhibition of CYP2D6 in human liver microsomes assessed as dextromethorphan O-demethylation by LC/MS/MS analysis. It is filed as ADME. Put shortly: as §2
In series [15] the test system is NCI-H1975. Description: Induction of apoptosis in gefitinib-resistant human NCI-H1975 cells assessed as cleavage of caspase 8 at 0.5 uM after 24 hrs by Western blot analysis. It is filed as functional, cell-based. Put shortly:
as §3

The target in the next series is Cytochrome P450 2C9 (Homo sapiens, UniProt P11712). Kind of series: Inhibition of CYP2C9 in human liver microsomes assessed as tolbutamide 4-methylhydroxylation by LC/MS/MS analysis. It is filed as ADME. Put shortly: as §2
Cytochrome P450 2C9, sequence (P11712 whole entry): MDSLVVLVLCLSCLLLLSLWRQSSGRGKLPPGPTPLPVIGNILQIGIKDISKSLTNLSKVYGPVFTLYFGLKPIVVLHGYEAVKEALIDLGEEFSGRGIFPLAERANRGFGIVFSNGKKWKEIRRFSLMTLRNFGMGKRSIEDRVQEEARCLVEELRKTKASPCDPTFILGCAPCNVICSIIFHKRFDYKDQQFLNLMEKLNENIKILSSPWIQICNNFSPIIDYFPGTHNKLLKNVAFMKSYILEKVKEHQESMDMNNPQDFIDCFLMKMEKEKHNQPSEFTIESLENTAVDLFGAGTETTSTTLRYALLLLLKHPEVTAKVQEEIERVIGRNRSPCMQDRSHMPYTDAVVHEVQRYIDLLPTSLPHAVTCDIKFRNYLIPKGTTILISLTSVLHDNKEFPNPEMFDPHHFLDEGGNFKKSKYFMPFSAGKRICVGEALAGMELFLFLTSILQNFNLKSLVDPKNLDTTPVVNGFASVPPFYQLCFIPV
Series [16] has as its system NCI-H1975. Kind of series: Induction of apoptosis in gefitinib-resistant human NCI-H1975 cells assessed as early apoptotic cells at 0.5 uM after 24 hrs by Annexin V-FITC/propidium iodide staining based flow cytometry (reference value: 1.85%). It is filed as functional.
For series [17], the system named is NCI-H1975. Description: Induction of apoptosis in gefitinib-resistant human NCI-H1975 cells assessed as cleavage of PARP at 0.5 uM after 24 hrs by Western blot analysis. It is filed as functional, cell-based. Put shortly:
as §3

The target in series [18] is T1, Heat shock protein HSP90 (Homo sapiens). The note with it: NCI-H1975, 0.05 to 2 uM. This is another data set of the same source.
The target is the same in series [19]. The note with it: NCI-H1975, 0.05 to 2 uM. The source holds these as a separate data set.
Series [20] has as its system Mus musculus. Description: Decrease of Akt level in human NCI-H1975 cells xenografted in NOD-scid IL2Rgamma-null mouse at 10 mg/kg, ip administered daily followed by weekend rest for 2 weeks by immunohistochemical analysis. It is filed as functional, organism-based.
Series [21] relates to NCI-H1975. Kind of series: Induction of apoptosis in gefitinib-resistant human NCI-H1975 cells assessed as viable cells at 0.5 uM after 24 hrs by Annexin V-FITC/propidium iodide staining based flow cytometry (reference value: 92.68%). It is filed as functional. Particulars: NCI-H1975, 24 h, read-out: Activity.
In series [22] the test system is Mus musculus. Description: Toxicity in NOD-scid IL2Rgamma-null mouse xenografted with human NCI-H1975 cells assessed as mortality at 10 mg/kg, ip administered daily followed by weekend rest for 2 weeks measured twice per week during compound dosing. It is filed as organism-based. Particulars: in vivo, 336 h. In short, it runs like this:
as §4

Activity calls are given as the source filed them. The calls are words filed in the database; no cut-off is given here.

Cytochrome P450 2D6, sequence (P10635 whole entry): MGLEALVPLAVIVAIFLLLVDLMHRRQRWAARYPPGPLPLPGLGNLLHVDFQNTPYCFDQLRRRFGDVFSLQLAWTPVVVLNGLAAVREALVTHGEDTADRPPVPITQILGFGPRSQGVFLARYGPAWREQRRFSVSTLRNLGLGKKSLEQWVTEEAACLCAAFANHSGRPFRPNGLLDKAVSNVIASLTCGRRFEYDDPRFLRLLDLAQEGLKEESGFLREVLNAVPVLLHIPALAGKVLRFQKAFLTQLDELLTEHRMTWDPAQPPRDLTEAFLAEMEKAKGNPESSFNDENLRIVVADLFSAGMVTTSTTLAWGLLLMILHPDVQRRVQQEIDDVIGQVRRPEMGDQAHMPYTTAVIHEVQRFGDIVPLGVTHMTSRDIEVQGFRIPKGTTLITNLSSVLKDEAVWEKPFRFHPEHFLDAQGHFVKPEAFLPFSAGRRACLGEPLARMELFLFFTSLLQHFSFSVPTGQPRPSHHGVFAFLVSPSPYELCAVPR
Cytochrome P450 2C19, sequence (P33261 whole entry): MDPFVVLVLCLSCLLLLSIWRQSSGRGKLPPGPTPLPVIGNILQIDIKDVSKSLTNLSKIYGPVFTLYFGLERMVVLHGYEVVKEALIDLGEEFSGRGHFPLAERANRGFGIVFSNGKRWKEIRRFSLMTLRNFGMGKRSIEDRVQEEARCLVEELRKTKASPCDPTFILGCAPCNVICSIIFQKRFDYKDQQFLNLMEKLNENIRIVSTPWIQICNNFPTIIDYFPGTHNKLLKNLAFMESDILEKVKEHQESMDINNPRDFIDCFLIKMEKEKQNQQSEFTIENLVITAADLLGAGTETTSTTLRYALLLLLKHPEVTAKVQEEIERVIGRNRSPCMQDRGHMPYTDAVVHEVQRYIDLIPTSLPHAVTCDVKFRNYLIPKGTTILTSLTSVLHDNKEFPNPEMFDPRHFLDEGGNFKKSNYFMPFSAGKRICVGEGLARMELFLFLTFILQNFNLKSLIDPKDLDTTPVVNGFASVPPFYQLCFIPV

What is called GI50 is the concentration that inhibits growth by half. Lower therefore signals more potent growth inhibition. The term IC50 denotes the concentration that inhibits the measured activity by half. `O=C(Nc1ccccc1)c1cc(Cl)c(O)cc1O` gave a GI50 in series [1] greater than 50 µM. In addition, in series [2], the IC50 is greater than 1 µM.

In the case of `O=C(c1cc(Cl)c(O)cc1O)N1CCc2ccsc2C1`, the GI50 was 8.7 µM in series [1] and 5.4 µM in series [3]. The IC50 in [2] stood at 0.136 µM.

Consider `COC1=C2C[C@@H](C)C[C@H](OC)[C@H](O)[C@@H](C)/C=C(\C)[C@H](OC(N)=O)[C@@H](OC)/C=C\C=C(/C)C(=O)NC(=CC1=O)C2=O` [GELDANAMYCIN], for which the GI50 in series [1] turned out to be 0.56 µM; in series [3], 0.43 µM. For the same compound, in the series on NCI-H1975 [4], the viability at 1 µM turned out to be 65.7%.

`O=C(c1cc(Cl)c(O)cc1O)N1CCN(c2ccccc2)CC1`: the GI50 was found to be 19.1 µM in series [1] and 9.3 µM in series [3]. Also, the IC50 in series [2] was 0.481 µM.

With `O=C(c1cc(Cl)c(O)cc1O)N1CCc2ccccc2C1`, the GI50 in [1] is 19.9 µM; in series [3] it was 7.1 µM. The IC50 in series [2] worked out at 0.183 µM.

Consider `Oc1cc(O)c(-c2nc3ccccc3o2)cc1Cl`, for which the GI50 in series [1] and in series [3] was greater than 50 µM in each case. Besides, the IC50 in [2] was greater than 1 µM.

`O=C(Nc1ccc(O)cc1)c1cc(Cl)c(O)cc1O` returned a GI50 in series [1] greater than 50 µM. Also, in [2], the IC50 is greater than 1 µM.

As to `CC(C)c1cc(C(=O)N2CCc3sccc3C2)c(O)cc1O`, the inhibition result in series [5], in series [6], in series [8], in [11], in [18] and in [19] was “Active” in each case. The IC50 at Cytochrome P450 2C19 is greater than 50 µM; at Cytochrome P450 1A2 it was greater than 50 µM; at CYP3A, greater than 50 µM; on Cytochrome P450 2D6 it was greater than 50 µM; in [2], 0.0503 µM; on Cytochrome P450 2C9 it was greater than 50 µM. Further, the TGI entry with NCI-H1975 [7] was “Active”. The Activity is listed as 3.77% with NCI-H1975 [9]; “Non-Toxic” in [10]; 3.67% in the series on NCI-H1975 [12]; “Non-Toxic” in the series on Mus musculus [14]; 8.67% in the series with NCI-H1975 [16]; “Non-Toxic” in the series with Mus musculus [22]. Also, the figures for the GI50 in series [1] and in series [3] were 0.31 µM and 0.11 µM, respectively. Also, the result in the series with NCI-H1975 [13], in the series with NCI-H1975 [15], in the series on NCI-H1975 [17] and with Mus musculus [20] was Active. Further, the viability at 1 µM with NCI-H1975 [4] amounted to 76%. In the series on NCI-H1975 [21], the viability at 0.5 µM amounted to 83.9%.
